Source: ChEMBL document CHEMBL3259528, “Exploring 5-nitrofuran derivatives against nosocomial pathogens: synthesis, antimicrobial activity and chemometric analysis” (2014)
≈ marks a conversion by molar mass, not a printed value. Calls of active or inactive are those of the source. No cut-off for these calls is given here.

Columns and labels:
[1] = system: Enterococcus faecalis; assay: Antimicrobial activity against Enterococcus faecalis ATCC 29212 after 24 to 48 hrs by two-fold broth microdilution method; format: functional
[2] = system: Staphylococcus aureus; assay: Antimicrobial activity against Staphylococcus aureus ATCC 29213 after 18 hrs by modified broth microdilution method; format: functional
Outline: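 PGI90, the concentration giving 90% growth inhibition, fitted with an exponential growth curve from at least seven concentrations of the MIC assay. Inhibition % = [(Ac − Ap)/Ac] × 100 from A620 of drug-free control versus drug-treated culture. Checked by a modified broth microdilution (Phase 2).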

[3] = system: Staphylococcus aureus; assay: Antimicrobial activity against multidrug-resistant Staphylococcus aureus VISA3 […] by two-fold broth microdilution method; format: functional
[4] = system: Klebsiella pneumoniae; assay: Antimicrobial activity against Klebsiella pneumoniae ATCC 700603 at 128 uM after 24 to 48 hrs by two-fold broth microdilution method; format: functional, organism-based
Outline: (§1)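 Antibacterial microdilution in CAMH, inoculum 0.5 McFarland diluted in saline/CAMH, 35 °C for 18 h, with further reads at 24 and 48 h. Activity is scored at the maximum tested concentration, 128 µM. Triplicate.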

[5] = system: Escherichia coli; assay: Antimicrobial activity against Escherichia coli ATCC 25922 after 24 to 48 hrs by two-fold broth microdilution method; format: functional
[6] = system: Enterobacter cloacae; assay: Antimicrobial activity against Enterobacter cloacae ATCC 23355 after 24 to 48 hrs by two-fold broth microdilution method; format: functional
[7] = system: Candida albicans; assay: Antimicrobial activity against Candida albicans ATCC 537Y at 64 uM after 48 hrs by two-fold broth microdilution method; format: functional, organism-based
Outline: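 Single top concentration of the antifungal microdilution: RPMI 1640, inoculum 0.5 McFarland diluted in saline/RPMI, 35 °C for 48 h. Activity is judged at the highest tested level, 64 µM. Run in triplicate.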

[8] = system: Staphylococcus aureus; assay: Antimicrobial activity against Staphylococcus aureus ATCC 29213 after 24 to 48 hrs by two-fold broth microdilution method; format: functional
[9] = system: Serratia marcescens; assay: Antimicrobial activity against Serratia marcescens ATCC 14576 at 128 uM after 24 to 48 hrs by two-fold broth microdilution method; format: functional, organism-based; outline: as §1
[10] = system: Escherichia coli; assay: Antimicrobial activity against Escherichia coli ATCC 25922 at 128 uM after 24 to 48 hrs by two-fold broth microdilution method; format: functional, organism-based; outline: as §1
[11] = system: Enterobacter cloacae; assay: Antimicrobial activity against Enterobacter cloacae ATCC 23355 at 128 uM after 24 to 48 hrs by two-fold broth microdilution method; format: functional, organism-based; outline: as §1
[12] = system: Serratia marcescens; assay: Antimicrobial activity against Serratia marcescens ATCC 14576 after 24 to 48 hrs by two-fold broth microdilution method; format: functional
[13] = system: Candida albicans; assay: Antimicrobial activity against Candida albicans ATCC 537Y after 48 hrs by two-fold broth microdilution method; format: functional
Outline: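 Two-fold serial dilutions in RPMI 1640 per CLSI M27-A2. Stocks in DMSO/RPMI 1:20 v/v. Test range 1.0–64 µM. Inoculum set to 0.5 McFarland, then diluted in saline and RPMI 1640. Plates held at 35 °C for 48 h. MIC is the lowest concentration giving prominent growth reduction. Run in triplicate.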

[14] = system: Enterococcus faecalis; assay: Antimicrobial activity against Enterococcus faecalis ATCC 29212 at 128 uM after 24 to 48 hrs by two-fold broth microdilution method; format: functional, organism-based; outline: as §1

MIC [1] [µM] | MIC [5] [µM] | MIC [6] [µM] | MIC [8] [µM] | MIC [12] [µM] | MIC90 [12] [µM] | MIC [13] [µM] | MIC90 [13] [µM] | Compound | MIC90 [1] [µM] | log(1/MIC>90) [2] | MIC [3] [µM] | Activity [4] | MIC90 [5] [µM] | MIC90 [6] [µM] | Activity [7] | MIC90 [8] [µM] | Activity [9] | Activity [10] | Activity [11] | Activity [14]
32 (≈ 11.8 µg/mL) | 64 (≈ 23.7 µg/mL) | – | 4 (≈ 1.48 µg/mL) | 64 (≈ 23.7 µg/mL) | 85.7 (≈ 31.7 µg/mL) | 32 (≈ 11.8 µg/mL) | 42.2 (≈ 15.6 µg/mL) | CC(=O)N1N=C(c2ccc(Cl)cc2Cl)OC1c1ccc([N+](=O)[O-])o1 (stereo not given) | 31.7 (≈ 11.7 µg/mL) | 5.21 | – | inactive | 86.1 (≈ 31.9 µg/mL) | – | – | 6.12 (≈ 2.27 µg/mL) | – | – | inactive | –
– | 32 (≈ 9.67 µg/mL) | – | 4 (≈ 1.21 µg/mL) | – | – | – | – | CN(C)c1ccc(C(=O)N/N=C/c2ccc([N+](=O)[O-])o2)cc1 | – | 5.11 | – | inactive | 55 (≈ 16.6 µg/mL) | – | inactive | 7.7 (≈ 2.33 µg/mL) | inactive | – | inactive | inactive
< 20 | < 20 | 8 (≈ 2.8 µg/mL) | < 20 | – | – | – | – | CC1(C)S[C@@H]2[C@H](NC(=O)[C@H](N)c3ccccc3)C(=O)N2[C@H]1C(=O)O [AMPICILLIN] | – | – | – | inactive | – | – | – | – | inactive | – | – | –
16 (≈ 3.81 µg/mL) | – | 8 (≈ 1.91 µg/mL) | 16 (≈ 3.81 µg/mL) | – | – | – | – | O=C1CN(/N=C/c2ccc([N+](=O)[O-])o2)C(=O)N1 [NITROFURANTOIN] | – | – | – | inactive | – | – | – | – | inactive | – | – | –
32 (≈ 11.1 µg/mL) | 32 (≈ 11.1 µg/mL) | – | 4 (≈ 1.39 µg/mL) | 64 (≈ 22.2 µg/mL) | 90.5 (≈ 31.3 µg/mL) | 32 (≈ 11.1 µg/mL) | 44.6 (≈ 15.4 µg/mL) | CC(=O)N1N=C(c2ccc([N+](=O)[O-])cc2)OC1c1ccc([N+](=O)[O-])o1 (stereo not given) | 57.3 (≈ 19.8 µg/mL) | 5.14 | – | inactive | 54.6 (≈ 18.9 µg/mL) | – | – | 5.78 (≈ 2 µg/mL) | – | – | inactive | –
8 (≈ 2.59 µg/mL) | 4 (≈ 1.29 µg/mL) | 4 (≈ 1.29 µg/mL) | 4 (≈ 1.29 µg/mL) | 8 (≈ 2.59 µg/mL) | – | – | – | O=C(N[C@H](CO)[C@H](O)c1ccc([N+](=O)[O-])cc1)C(Cl)Cl [CHLORAMPHENICOL] | – | – | – | inactive | – | – | – | – | – | – | – | –

Compound | MIC [1] [µM] | MIC [5] [µM] | MIC [6] [µM] | MIC [8] [µM] | MIC [12] [µM] | MIC90 [12] [µM] | MIC [13] [µM] | MIC90 [13] [µM] | MIC90 [1] [µM] | log(1/MIC>90) [2] | MIC [3] [µM] | Activity [4] | MIC90 [5] [µM] | MIC90 [6] [µM] | Activity [7] | MIC90 [8] [µM] | Activity [9] | Activity [10] | Activity [11] | Activity [14]
O=C(N/N=C/c1ccc([N+](=O)[O-])o1)c1ccc(O)cc1 [NIFUROXAZIDE] | 8 (≈ 2.2 µg/mL) | 32 (≈ 8.81 µg/mL) | 32 (≈ 8.81 µg/mL) | 4 (≈ 1.1 µg/mL) | – | – | – | – | 10.6 (≈ 2.93 µg/mL) | 5.05 | 8 (≈ 2.2 µg/mL) | inactive | 42 (≈ 11.6 µg/mL) | 31.2 (≈ 8.59 µg/mL) | inactive | 8.87 (≈ 2.44 µg/mL) | inactive | – | – | –
CC(=O)N1N=C(c2ccc(C(F)(F)F)cc2)OC1c1ccc([N+](=O)[O-])o1 (stereo not given) | – | – | – | 4 (≈ 1.48 µg/mL) | – | – | – | – | – | 5.25 | 4 (≈ 1.48 µg/mL) | inactive | – | – | inactive | 5.6 (≈ 2.07 µg/mL) | inactive | inactive | inactive | –
CC(=O)N1N=C(c2ccc(C#N)cc2)OC1c1ccc([N+](=O)[O-])o1 (stereo not given) | 64 (≈ 20.9 µg/mL) | 32 (≈ 10.4 µg/mL) | – | 2 (≈ 0.653 µg/mL) | 64 (≈ 20.9 µg/mL) | 96.3 (≈ 31.4 µg/mL) | 32 (≈ 10.4 µg/mL) | 47.6 (≈ 15.5 µg/mL) | 75.2 (≈ 24.5 µg/mL) | 5.41 | 4 (≈ 1.31 µg/mL) | inactive | 43.1 (≈ 14.1 µg/mL) | – | – | 3.89 (≈ 1.27 µg/mL) | – | – | inactive | –
CCCCc1ccc(C(=O)N/N=C/c2ccc([N+](=O)[O-])o2)cc1 | 32 (≈ 10.1 µg/mL) | – | – | 2 (≈ 0.631 µg/mL) | – | – | – | – | 55.9 (≈ 17.6 µg/mL) | 5.74 | 2 (≈ 0.631 µg/mL) | inactive | – | – | inactive | 1.8 (≈ 0.568 µg/mL) | inactive | inactive | inactive | –
CC(=O)N1N=C(c2ccc(Cl)cc2)OC1c1ccc([N+](=O)[O-])o1 (stereo not given) | – | 64 (≈ 21.5 µg/mL) | – | 4 (≈ 1.34 µg/mL) | – | – | – | – | – | 5.26 | 4 (≈ 1.34 µg/mL) | inactive | 88.7 (≈ 29.8 µg/mL) | – | inactive | 5.45 (≈ 1.83 µg/mL) | inactive | – | inactive | –
